{"source": "ChEMBL document CHEMBL1121652", "about": "“Allylprodine analogues as receptor probes. Evidence that phenolic and nonphenolic ligands interact with different subsites on identical opioid receptors” (J Med Chem, 1981)", "key": {"Cavia porcellus [1]": {"organism": "Cavia porcellus", "test": "Relative agonist molar potency on the electrically stimulated guinea pig myenteric plexus longitudinal muscle preparation at 10e-6; Inactive", "type": "functional", "conditions": "Muscle tissue", "in_short": "(§1)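 Electrically stimulated guinea pig ileum myenteric plexus–longitudinal muscle, measuring inhibition of twitch. Compounds active at 10⁻⁷ M or below were run in at least three independent preparations. Reversibility was checked with naloxone 2 × 10⁻⁶ M in the bath.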"}, "Mus musculus [2]": {"system": "Mus musculus", "test": "Compound was evaluated for antagonist activity only at subagonistic dose levels in mice by mouse hotplate procedure; Inactive at 30 umol/kg", "type": "functional, organism-based"}, "Mus musculus [3]": {"system": "Mus musculus", "test": "Compound was tested for narcotic agonist activity in mice by mouse hotplate procedure; Inactive at 55 uM/kg", "type": "functional, organism-based", "in_short": "(§2)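 Male white Swiss-Webster mice, 25–35 g, at least five per dose. Baseline taken as three reaction times 15 min apart. Drug given s.c. in physiological saline. Hot plate read 10, 15 or 30 min after dosing, depending on compound class. Analgesia means postinjection time over double the control, with a 30 s cutoff. ED50 by probit analysis on free-base molar dose.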"}, "Mus musculus [4]": {"organism": "Mus musculus", "test": "Narcotic antagonistic potency evaluated by morphine-induced Straub tail phenomenon in mice", "type": "functional, organism-based", "conditions": "read-out: pA2 (converted)"}, "Mus musculus [5]": {"system": "Mus musculus", "test": "Compound was evaluated for antagonist activity only at subagonistic dose levels in mice by mouse hotplate procedure; Inactive at 60 uM/kg", "type": "functional, organism-based"}, "Mus musculus [6]": {"system": "Mus musculus", "test": "Compound was tested for narcotic agonist activity in mice by mouse hotplate procedure; Inactive at 60 uM/kg", "type": "functional, organism-based", "in_short": "as §2"}, "Cavia porcellus [7]": {"organism": "Cavia porcellus", "test": "Relative agonist molar potency on the electrically stimulated guinea pig myenteric plexus longitudinal muscle preparation", "type": "functional, Muscle tissue", "in_short": "as §1"}, "Mus musculus [8]": {"system": "Mus musculus", "test": "Compound was evaluated for antagonist activity only at subagonistic dose levels in mice by mouse hotplate procedure; Inactive at 17 uM/kg", "type": "functional, organism-based"}, "Mus musculus [9]": {"organism": "Mus musculus", "test": "Compound was tested for narcotic agonist activity in mice by mouse hotplate procedure", "type": "functional", "in_short": "as §2"}, "Mus musculus [10]": {"organism": "Mus musculus", "test": "Compound was tested for narcotic agonist activity (effective dose) by mouse hotplate procedure"}, "Mus musculus [11]": {"system": "Mus musculus", "test": "Compound was evaluated for antagonist activity only at subagonistic dose levels in mice by mouse hotplate procedure; Inactive at 100 uM/kg", "type": "functional, organism-based"}, "Mus musculus [12]": {"system": "Mus musculus", "test": "Compound was tested for narcotic agonist activity in mice by mouse hotplate procedure; Inactive at 100 uM/kg", "type": "functional, organism-based", "in_short": "as §2"}, "Mus musculus [13]": {"system": "Mus musculus", "test": "Compound was evaluated for antagonist activity only at subagonistic dose levels in mice by mouse hotplate procedure; Inactive at 15 umol/kg", "type": "functional, organism-based"}, "Mus musculus [14]": {"system": "Mus musculus", "test": "Compound was evaluated for antagonist activity only at subagonistic dose levels in mice by mouse hotplate procedure; Inactive at 115 uM/kg", "type": "functional, organism-based"}, "Mus musculus [15]": {"system": "Mus musculus", "test": "Compound was tested for narcotic agonist activity in mice by mouse hotplate procedure; Inactive at 115 uM/kg", "type": "functional, organism-based", "in_short": "as §2"}, "Mus musculus [16]": {"organism": "Mus musculus", "test": "Narcotic antagonistic potency evaluated in morphine-induced Straub tail phenomenon in mice", "type": "functional, organism-based", "conditions": "read-out: pA2 (converted)"}, "Mus musculus [17]": {"organism": "Mus musculus", "test": "Compound was evaluated for antagonist activity only at subagonistic dose levels by mouse hotplate procedure", "type": "functional"}, "Mus musculus [18]": {"system": "Mus musculus", "test": "Compound was tested for narcotic agonist activity in mice by mouse hotplate procedure; Inactive at 120 uM/kg", "type": "functional, organism-based", "in_short": "as §2"}, "Mus musculus [19]": {"system": "Mus musculus", "test": "Compound was evaluated for antagonist activity only at subagonistic dose of 120 uM/kg levels in mice by mouse hotplate procedure", "type": "functional"}, "Mus musculus [20]": {"system": "Mus musculus", "test": "Compound was evaluated for antagonist activity only at subagonistic dose levels in mice by mouse hotplate procedure; Inactive at 26 uM/kg", "type": "functional, organism-based"}, "Mus musculus [21]": {"organism": "Mus musculus", "test": "Compound was evaluated for antagonist activity only at subagonistic dose levels in mice by mouse hotplate procedure", "type": "functional"}, "Mus musculus [22]": {"system": "Mus musculus", "test": "Compound was tested for narcotic agonist activity in mice by mouse hotplate procedure; Inactive at 110 uM/kg", "type": "functional, organism-based", "in_short": "as §2"}}, "note": "The source made the active and inactive calls."}
{"smiles": "C=CC[C@H]1CN(CC=C)CC[C@@]1(OC(=O)CC)c1cccc(O)c1", "values": [{"measurement": "Potency", "setting": "Cavia porcellus [1]", "result": "inactive"}, {"measurement": "AD50", "setting": "Mus musculus [2]", "result": "inactive"}, {"measurement": "ED50", "setting": "Mus musculus [3]", "result": "inactive"}, {"measurement": "Kb", "setting": "Mus musculus [4]", "result": "≥ 1", "unit": "µM"}]}
{"smiles": "C=CC[C@H]1CN(C)CC[C@@]1(OC(=O)CC)c1cccc(O)c1", "values": [{"measurement": "Potency", "setting": "Cavia porcellus [1]", "result": "inactive"}, {"measurement": "AD50", "setting": "Mus musculus [5]", "result": "inactive"}, {"measurement": "ED50", "setting": "Mus musculus [6]", "result": "inactive"}, {"measurement": "Kb", "setting": "Mus musculus [4]", "result": "≥ 1", "unit": "µM"}]}
{"smiles": "CCC(=O)OC1(c2cccc(O)c2)CCN(C)CC1", "values": [{"measurement": "Potency", "setting": "Cavia porcellus [7]", "result": 0.011}, {"measurement": "AD50", "setting": "Mus musculus [8]", "result": "inactive"}, {"measurement": "Kb", "setting": "Mus musculus [4]", "result": "≥ 1", "unit": "µM"}, {"measurement": "ED50", "setting": "Mus musculus [9]", "result": 110, "unit": "µmol/kg"}]}
{"smiles": "CN1CC[C@]23c4c5ccc(O)c4O[C@H]2[C@@H](O)C=C[C@H]3[C@H]1C5", "note": "[MORPHINE]", "values": [{"measurement": "ED50", "setting": "Mus musculus [10]", "result": 12.4, "unit": "µmol/kg"}]}
{"smiles": "CCC[C@H]1CN(C)CC[C@@]1(OC(=O)CC)c1cccc(O)c1", "values": [{"measurement": "Potency", "setting": "Cavia porcellus [1]", "result": "inactive"}, {"measurement": "AD50", "setting": "Mus musculus [11]", "result": "inactive"}, {"measurement": "ED50", "setting": "Mus musculus [12]", "result": "inactive"}, {"measurement": "Kb", "setting": "Mus musculus [4]", "result": "≥ 1", "unit": "µM"}]}
{"smiles": "C=CC[C@@H]1CN(C)CC[C@@]1(OC(=O)CC)c1cccc(OC)c1", "values": [{"measurement": "Potency", "setting": "Cavia porcellus [7]", "result": 0.12}, {"measurement": "AD50", "setting": "Mus musculus [13]", "result": "inactive"}, {"measurement": "Kb", "setting": "Mus musculus [4]", "result": "≥ 1", "unit": "µM"}, {"measurement": "ED50", "setting": "Mus musculus [9]", "result": 34.7, "unit": "µmol/kg"}]}
{"smiles": "C=CC[C@H]1CN(C)CC[C@@]1(OC(=O)CC)c1cccc(OC)c1", "values": [{"measurement": "Potency", "setting": "Cavia porcellus [1]", "result": "inactive"}, {"measurement": "AD50", "setting": "Mus musculus [14]", "result": "inactive"}, {"measurement": "ED50", "setting": "Mus musculus [15]", "result": "inactive"}, {"measurement": "Kb", "setting": "Mus musculus [4]", "result": "≥ 1", "unit": "µM"}]}
{"smiles": "C=CC[C@@H]1CN(C)CC[C@@]1(OC(=O)CC)c1ccccc1", "values": [{"measurement": "Potency", "setting": "Cavia porcellus [7]", "result": 4.51}, {"measurement": "Kb", "setting": "Mus musculus [4]", "result": "≥ 1", "unit": "µM"}, {"measurement": "ED50", "setting": "Mus musculus [9]", "result": 0.54, "unit": "µmol/kg"}]}
{"smiles": "O=C1CC[C@@]2(O)[C@H]3Cc4ccc(O)c5c4[C@@]2(CCN3CC2CC2)[C@H]1O5", "note": "[NALTREXONE]", "values": [{"measurement": "Kb", "setting": "Mus musculus [16]", "result": "> 1", "unit": "µM"}, {"measurement": "AD50", "setting": "Mus musculus [17]", "result": 0.031, "unit": "µM/kg"}]}
{"smiles": "C=CCN1CC[C@]23c4c5ccc(O)c4O[C@H]2C(=O)CC[C@@]3(O)[C@H]1C5", "note": "[NALOXONE]", "values": [{"measurement": "Kb", "setting": "Mus musculus [16]", "result": 0.00295, "unit": "µM"}]}
{"smiles": "C=CC[C@@H]1CN(C)CC[C@@]1(OC(=O)CC)c1cccc(O)c1", "values": [{"measurement": "Potency", "setting": "Cavia porcellus [1]", "result": "inactive"}, {"measurement": "ED50", "setting": "Mus musculus [18]", "result": "inactive"}, {"measurement": "AD50", "setting": "Mus musculus [19]", "result": 12, "unit": "%"}, {"measurement": "Kb", "setting": "Mus musculus [4]", "result": "≥ 1", "unit": "µM"}]}
{"smiles": "CCC[C@@H]1CN(C)CC[C@@]1(OC(=O)CC)c1cccc(O)c1", "values": [{"measurement": "Potency", "setting": "Cavia porcellus [1]", "result": "inactive"}, {"measurement": "AD50", "setting": "Mus musculus [11]", "result": "inactive"}, {"measurement": "ED50", "setting": "Mus musculus [12]", "result": "inactive"}, {"measurement": "Kb", "setting": "Mus musculus [4]", "result": "≥ 1", "unit": "µM"}]}
{"smiles": "C=CC[C@@H]1CN(CC=C)CC[C@@]1(OC(=O)CC)c1cccc(OC)c1", "values": [{"measurement": "Potency", "setting": "Cavia porcellus [7]", "result": 0.033}, {"measurement": "AD50", "setting": "Mus musculus [20]", "result": "inactive"}, {"measurement": "Kb", "setting": "Mus musculus [4]", "result": "≥ 1", "unit": "µM"}, {"measurement": "Inhibition", "setting": "Mus musculus [9]", "result": 17, "unit": "%"}]}
{"smiles": "C=CC[C@@H]1CN(CC=C)CC[C@@]1(OC(=O)CC)c1cccc(O)c1", "values": [{"measurement": "Potency", "setting": "Cavia porcellus [1]", "result": "inactive"}, {"measurement": "AD50", "setting": "Mus musculus [21]", "result": 74.13, "unit": "µM/kg"}, {"measurement": "ED50", "setting": "Mus musculus [22]", "result": "inactive"}, {"measurement": "Kb", "setting": "Mus musculus [4]", "result": "≥ 1", "unit": "µM"}]}
